Compound activity from PubChem BioAssay.
This is a sample that favours compounds with a hit; in the whole collection about 3.7% have one here.
KCNQ1 inh – blocks the human KCNQ1 potassium channel | 1.3% of 310,000 active | B-score at 10 µM | CHO-K1 KCNQ1, FluxOR thallium flux fluorescence; stronger effect = higher value | P51787;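 active = compounds whose thallium flux B-score, printed positive for inhibition, exceeds three library SD while starting fluorescence stays within three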;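 also: channel opened by potassium depolarization with thallium stimulus after 20 min compound exposure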
KCNK3 block – human KCNK3 channel inhibition, primary screen; O14649; B-score at 10 µM; CHO-KCNK3 thallium flux, FluxOR fluorescence; stronger effect = lower value; 0.84% of 340,000 active;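 active = B-score under library mean minus 4 SD, starting fluorescence ratio at most library mean plus 5 SD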;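 also: more negative B-score means stronger inhibition of thallium flux through KCNK3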
KCNK9 inh – inhibitors of human KCNK9 two-pore domain potassium channel; HEK293 KCNK9, FluxOR thallium flux fluorescence; stronger effect = lower value; B-score at 10 µM; 1.2% of 310,000 active; AID 488922;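 active = ratio B-score over 3 SD below the library mean, with starting fluorescence within 5 SD of its mean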;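 also: negative B-score means less thallium flux so channel inhibition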
Kir21 block – inhibitors of mouse Kir2.1 inward-rectifier potassium channel; 0.85% of 310,000 active; B-score at 10 µM; AID 1672; HEK293-Kir2.1, FluxOR thallium flux fluorescence; stronger effect = lower value;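 active = fluorescence ratio B-score at or below minus 3 SD of library scores, with starting-brightness B-score within 2 SD, cut at about -4.2 in these data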;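 also: channel flux triggered by added potassium and thallium sulfate stimulus; B-score of peak minus minimum fluorescence over baseline after thallium stimulus; more negative B-score means stronger Kir2.1 block with less thallium influx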
Target sequence (P35561 whole entry, looked up): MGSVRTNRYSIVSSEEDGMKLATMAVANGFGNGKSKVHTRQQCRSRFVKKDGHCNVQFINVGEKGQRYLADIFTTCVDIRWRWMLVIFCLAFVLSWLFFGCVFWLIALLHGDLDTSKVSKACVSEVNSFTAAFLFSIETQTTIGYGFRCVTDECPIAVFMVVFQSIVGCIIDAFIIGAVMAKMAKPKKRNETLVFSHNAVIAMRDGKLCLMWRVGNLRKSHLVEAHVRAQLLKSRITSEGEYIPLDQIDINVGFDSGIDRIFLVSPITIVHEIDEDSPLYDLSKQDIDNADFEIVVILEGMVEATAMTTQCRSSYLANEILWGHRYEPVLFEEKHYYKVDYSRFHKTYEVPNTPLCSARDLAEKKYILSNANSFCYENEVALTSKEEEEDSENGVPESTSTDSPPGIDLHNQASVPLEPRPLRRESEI
hERG rescue – compounds protecting human hERG from proarrhythmic drug block; Q12809; CHO-hERG, FluxOR thallium flux, dofetilide IC70 present; activation (rescue from dofetilide block), less the hit threshold, % at 10 µM; 0.51% of 310,000 active; AID 1511;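 active = activation above the mean of controls blocked by dofetilide plus 5 SD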;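 also: thallium influx through hERG after potassium depolarization seen as dye fluorescence rise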
KCNQ1 pot – potentiators or activators of human KCNQ1 potassium channel. P51787. CHO-K1 KCNQ1, thallium flux FluxOR fluorescence; stronger effect = higher value. B-score at 10 µM. 0.35% of 310,000 active;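 active = fluorescence ratio B-score, a plate-corrected score, at least three library SD, with initial intensity B-score within 5 SD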
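Doses: Single concentration per compound, DMSO matched to controls | Test system: KCNQ1-transfected CHO-K1 cells | Timing: 90 min dye loading and 20 min compound exposure, both at room temperature | Measured by: Kinetic FluxOR thallium fluorescence, 10-s 1-Hz baseline, 110-s post-stimulus read | Medium: Assay buffer with matched DMSO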
KCNK9 inh conf – human KCNK9 inhibitor confirmation; inhibition, % at 10 µM; shares compounds with KCNK9 inh; 43% of 4,900 active; HEK293 KCNK9 cells, FluxOR thallium flux fluorescence;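 active = thallium signal inhibited by more than 5 SD of the compound-free buffer control wells, on both duplicate plates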
Kir21 sel – tests whether KCNK9 modulators also affect mouse Kir2.1 | shares compounds with KCNK9 inh | Kir2.1 cells, FluxOR thallium flux fluorescence | inhibition, % at 10 µM | 4% of 4,900 active;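 active = thallium signal drop more than 5 SD beyond the mean of the no-compound control wells, seen in both duplicate plates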;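 also: signal is fluorescence rise after thallium addition divided by baseline fluorescence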
HEK293 Tl ctr – second check of KCNK9 modulator effects in non-induced HEK293 cells. shares compounds with KCNK9 inh. FluxOR thallium flux. inhibition, % at 10 µM. 40% of 4,900 active. AID 492997;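 active = thallium signal drop beyond 5 SD of the untreated control mean, on both duplicate plates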
KCNK3 confirm – confirmation of human KCNK3 two-pore domain potassium channel inhibitors | shares compounds with KCNK3 block | CHO-KCNK3 thallium flux, FluxOR fluorescence; 0% buffer, 100% carvedilol maximal block | ratio percent of control, % at 10 µM | 99% of 2,400 active;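 active = ratio percent of control, averaged over triplicates, above buffer control mean plus 5 SD, cut at about 64% in these data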;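 also: ratio is the fluorescence rise from min to max over baseline after thallium stimulus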
KCNK3 noninduced – activity in cells without induced KCNK3 expression. shares compounds with KCNK3 block. non-induced KCNK3 parental cells, FluxOR thallium flux; stronger effect = lower value. thallium flux ratio (lower = more inhibition) at 10 µM. 40% of 2,400 active. AID 651747;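 active = thallium flux ratio, averaged over three wells, more than 5 SD below the buffer control mean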;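 also: host cells are CHO cells without KCNK3 induction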
Numbers stand for hits; . = inactive; / = not tested or not shown; ! = repeats disagree.

SMILES	KCNQ1 inh	KCNK3 block	KCNK9 inh	Kir21 block	hERG rescue	KCNQ1 pot	KCNK9 inh conf	Kir21 sel	HEK293 Tl ctr	KCNK3 confirm	KCNK3 noninduced
CC(C)=NNc1nc(-c2ccc(N3C(=O)CCC3=O)cc2)cs1	.	.	.	.	.	.	/	/	/	/	/
C#CCNC(=O)C1=C[C@@H](c2cn(C(C)=O)c3ccccc23)C[C@@H](OCc2ccc(CO)cc2)O1	.	.	.	.	.	.	/	/	/	/	/
CCCCN(CCCC)c1nc(-c2ccncc2)nc2ccccc12	.	-9.4	-9.1	.	.	.	.	.	34%	68	.
COC(=O)c1ccc(CSc2nc3ccccc3c(=O)n2Cc2ccco2)o1	.	-11	-12	.	.	.	.	.	38%	118	.
COC(/C(=N/O)c1ccc(Cl)cc1)c1ccccc1 (stereo unspecified)	11	-9.7	-10	.	.	.	38%	.	48%	114	0.16
COc1ccc(-c2cc(C(=O)N3CCN(C(c4ccccc4)c4ccccc4)CC3)no2)cc1	.	.	.	.	.	.	/	/	/	/	/
Cc1nn(Cc2ccc(C(=O)Nc3nc4c(C)cccc4s3)o2)c(C)c1Br	.	-9.9	-14	.	.	.	44%	.	.	88	.
CO[C@H]1CC[C@@]2(C)[C@@H](CC[C@@H]3[C@@H]2CC[C@@]2(C)[C@H]3C[C@H](C(=O)N[C@@H](CCCN=C(N)N)C(=O)NCC(=O)N[C@@H](CC(=O)O)C(N)=O)O[C@]23CCCO3)C1	/	.	/	/	/	/	/	/	/	/	/
CCC(Cc1ccccc1)NC(=O)CCn1cccc1 (stereo unspecified)	.	.	.	.	.	.	/	/	/	/	/
CCOC(=O)NC(N(O)c1cccc(Cl)c1)C(Cl)(Cl)Cl (stereo unspecified)	.	-12	-13	.	.	.	54%	.	28%	112	.
Cc1ccc(C(=O)O)cc1NC(=O)c1ccc2c(c1)C(=O)N(c1ccc([N+](=O)[O-])cc1)C2=O	.	.	.	.	.	.	/	/	/	/	/
CCC1Oc2ccccc2N(CC(=O)NCCN2CCCC2)C1=O (stereo unspecified)	.	.	.	.	.	.	/	/	/	/	/
CC1(c2nnc(-c3ccncc3)o2)CC(c2ccc(F)cc2)=NO1 (stereo unspecified)	.	.	.	.	.	.	/	/	/	/	/
Cc1ccc(S(=O)(=O)N2CCCCC2)cc1C(=O)N1CCCCCC1	/	.	/	/	/	/	/	/	/	/	/
CCN(c1ccccc1)S(=O)(=O)c1cc(C(=O)OC(C)C(=O)Nc2ccc3c(c2)OCCO3)ccc1C (stereo unspecified)	.	.	.	.	.	.	/	/	/	/	/
O=C(CSc1nc2[nH]ncc2c(=O)n1-c1ccc(Cl)c(Cl)c1)NCc1ccccc1Cl	.	-12	-8.2	.	.	.	48%	.	34%	128	0.14
CSc1nc(N2CCN(c3ccccc3Cl)CC2)c2ccccc2n1	.	.	-14	.	.	.	60%	.	34%	104	.
COc1ccc(-c2nnc(SCC(=O)NC3CCCC3)n2C)cc1	.	.	.	.	.	.	/	/	/	/	/
COC(=O)c1cc(NC(=O)C2(S(=O)(=O)c3ccc(C)cc3)CC2)cc(C(=O)OC)c1	.	.	.	.	.	.	.	.	.	/	/
O=C(O)Cc1coc2ccc3ccccc3c12	.	.	.	.	.	.	/	/	/	/	/
c1ccc2cc(OCCOCCOc3ccc4ccccc4c3)ccc2c1	.	.	.	.	.	.	.	.	.	/	/
O=[N+]([O-])c1ccc(/C=N/NC(=S)Nc2ccccc2C(F)(F)F)o1	.	.	.	.	.	.	/	/	/	/	/
C=CCOC(=O)C1=C(C)NC(SCC)=C(C#N)C1c1ccc(Cl)cc1 (stereo unspecified)	9	-8.8	-8.4	.	.	.	.	.	40%	116	.
Clc1cccc(N2CCN(Cc3nc(-c4ccccc4)no3)CC2)c1	.	.	.	.	.	.	.	.	.	/	/
O=C(Oc1ccc2ccccc2c1Br)N1CCCCCC1	.	.	-12	.	.	.	68%	.	36%	108	.
SMILES	KCNQ1 inh	KCNK3 block	KCNK9 inh	Kir21 block	hERG rescue	KCNQ1 pot	KCNK9 inh conf	Kir21 sel	HEK293 Tl ctr	KCNK3 confirm	KCNK3 noninduced
Cn1c2ccccc2c(=O)c2c(=O)n(-c3ccccc3)c(-c3ccc(C(C)(C)C)cc3)nc21	.	-8.9	-12	.	.	.	34%	.	.	130	0.099
CCOC(=O)C1(Cc2ccccc2C(F)(F)F)CCN(Cc2ccc(COC)o2)CC1	.	.	.	.	.	.	.	.	.	/	/
Cc1cccc(C2c3[nH]c4ccccc4c3CCN2Cc2cccn2-c2ncccn2)c1 (stereo unspecified)	.	-14	-8.5	.	.	.	.	.	32%	113	.
O=C(N[C@@H]1c2ccccc2CC[C@@H]1OCc1ccccc1)c1ccc(C(F)(F)F)cc1	/	.	/	/	/	/	/	/	/	/	/
O=C(Nn1c(SCc2cccc([N+](=O)[O-])c2)nc2ccccc2c1=O)c1ccccc1	.	.	-12.7	.	.	.	67.0%	.	43.0%	/	/
CCCCCCNC(=O)CC(c1ccccc1)c1cc(Br)ccc1O (stereo unspecified)	.	-9.8	-11	.	.	.	51%	.	32%	119	0.15
CCn1nc(C(=O)OC(C(=O)c2c[nH]c3ccccc23)c2ccccc2)c2ccccc2c1=O (stereo unspecified)	8	-9	-11	.	.	.	32%	.	.	89	.
COc1ccc(-c2nc3ccccn3c2NCc2ccc3c(c2)OCO3)cc1	.	-9.7	-9.6	.	.	.	48%	.	.	110	.
C=CC[n+]1c(/C=C2\C=Cc3cc(C)ccc3N2CC)ccc2ccccc21	16	-16	-13	-6.5	.	.	78%	88%	63%	146	0.11
CCOC(=O)[C@@H]1[C@H]2COc3cc(OC)ccc3[C@H]2N2C(=O)N(c3ccc(Br)cc3)C(=O)[C@]12C	/	.	/	/	/	/	/	/	/	/	/
N#CC(c1ccc(F)cc1)c1ccc(C(=O)c2ccc(F)cc2)cc1 (stereo unspecified)	.	-10	-9.7	.	.	.	49%	.	34%	120	.
CC(Oc1ccc(Cl)cc1)c1ccnn1S(=O)(=O)c1ccccc1 (stereo unspecified)	.	-9.9	-11	.	.	.	37%	52%	60%	100	0.14
Cc1ccccc1-c1cccc([C@@H]2C[C@H]3[C@H](CON3C)CN2Cc2ccccc2)c1	/	.	/	/	/	/	/	/	/	/	/
